Laboratory results published in ChEMBL document CHEMBL2407049, “Cyclopeptide alkaloids: stereochemistry and synthesis of the precursors of discarines C and D and myrianthine A” (2013).
Calls of active or inactive are those of the source. The calls are words filed in the database; no cut-off is given here.

Experiments:
[1] = test system: Saccharomyces cerevisiae; assay: Antifungal activity against Saccharomyces cerevisiae ATCC 2601 assessed as concentration required to inhibit fungal growth after 24 hrs by TLC assay; assay type: functional
Summary of the method: (§1)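 Direct TLC bioautography: compound amounts from 50 to 1.56 μg applied to precoated TLC plates, overlaid with Mueller Hinton or Sabouraud agar inoculated with microorganism suspension (10⁵ cfu mL⁻¹). Plates incubated 24 h at 37 °C, then stained with aqueous 2,3,5-triphenyltetrazolium chloride (1 mg mL⁻¹). The lowest amount giving an inhibition zone was recorded; <50 μg counted active. Triplicate.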

[2] = test system: Staphylococcus epidermidis; assay: Antibacterial activity against Staphylococcus epidermidis ATCC 12228 assessed as concentration required to inhibit bacterial growth after 24 hrs by TLC assay; assay type: functional; summary of the method: as §1
[3] = test system: Candida dubliniensis; assay: Antifungal activity against Candida dubliniensis SM 26 clinical isolate assessed as concentration required to inhibit fungal growth after 24 hrs by TLC assay; assay type: functional; summary of the method: as §1
[4] = test system: Staphylococcus aureus; assay: Antibacterial activity against Staphylococcus aureus ATCC 6538p assessed as growth inhibition at 50 to 1.56 ug after 24 hrs by TLC assay; assay type: functional; summary of the method: as §1
[5] = test system: Klebsiella pneumoniae; assay: Antibacterial activity against Klebsiella pneumoniae ATCC 10031 assessed as concentration required to inhibit bacterial growth after 24 hrs by TLC assay; assay type: functional; summary of the method: as §1
[6] = test system: Escherichia coli; assay: Antibacterial activity against Escherichia coli ATCC 11103 assessed as growth inhibition at 50 to 1.56 ug after 24 hrs by TLC assay; assay type: functional; summary of the method: as §1
[7] = test system: Staphylococcus aureus; assay: Antibacterial activity against Staphylococcus aureus ATCC 6538p assessed as concentration required to inhibit bacterial growth after 24 hrs by TLC assay; assay type: functional; summary of the method: as §1
[8] = test system: Staphylococcus epidermidis; assay: Antibacterial activity against Staphylococcus epidermidis ATCC 12228 assessed as growth inhibition at 50 to 1.56 ug after 24 hrs by TLC assay; assay type: functional; summary of the method: as §1
[9] = test system: Klebsiella pneumoniae; assay: Antibacterial activity against Klebsiella pneumoniae ATCC 10031 assessed as growth inhibition at 50 to 1.56 ug after 24 hrs by TLC assay; assay type: functional; summary of the method: as §1
[10] = (§2) Antibacterial activity against Salmonella Setubal ATCC 19196 assessed as growth inhibition at 50 to 1.56 ug after 24 hrs by TLC assay; assay type: functional, Salmonella enterica subsp. enterica serovar Setubal; summary of the method: as §1
[11] = test system: Kocuria rhizophila; assay: Antibacterial activity against Micrococcus luteus ATCC 9341 assessed as concentration required to inhibit bacterial growth after 24 hrs by TLC assay; assay type: functional; summary of the method: as §1
[12] = test system: Cryptococcus neoformans; assay: Antifungal activity against Cryptococcus neoformans ATCC 28952 assessed as concentration required to inhibit fungal growth after 24 hrs by TLC assay; assay type: functional; summary of the method: as §1
[13] = test system: Escherichia coli; assay: Antibacterial activity against Escherichia coli ATCC 11103 assessed as concentration required to inhibit bacterial growth after 24 hrs by TLC assay; assay type: functional; summary of the method: as §1
[14] = test system: Candida albicans; assay: Antifungal activity against Candida albicans ATCC 10231 assessed as concentration required to inhibit fungal growth after 24 hrs by TLC assay; assay type: functional; summary of the method: as §1
[15] = Antibacterial activity against Salmonella Setubal ATCC 19196 assessed as concentration required to inhibit bacterial growth after 24 hrs by TLC assay; assay type: functional, Salmonella enterica subsp. enterica serovar Setubal; summary of the method: as §1
[16] = test system: Kocuria rhizophila; assay: Antibacterial activity against Micrococcus luteus ATCC 9341 assessed as growth inhibition at 50 to 1.56 ug after 24 hrs by TLC assay; assay type: functional; summary of the method: as §1
[17] = test system: Candida tropicalis; assay: Antifungal activity against Candida tropicalis ATCC 750 assessed as concentration required to inhibit fungal growth after 24 hrs by TLC assay; assay type: functional; summary of the method: as §1
[18] = test system: Salmonella enterica subsp. enterica serovar Setubal; assay: as §2; assay type: functional; summary of the method: as §1

SMILES | Activity [1] [µg] | Activity [2] [µg] | Activity [3] [µg] | Activity [5] [µg] | Activity [7] [µg] | Activity [11] [µg] | Activity [12] [µg] | Activity [13] [µg] | Activity [14] [µg] | Activity [15] [µg] | Activity [17] [µg] | further results
CC[C@H](C)[C@H](NC(=O)[C@@H](NC(=O)[C@H](CC(C)C)N(C)C)[C@@H](Oc1ccc(C=O)cc1)c1ccccc1)C(=O)OC | <50 | <50 | <50 | <50 | <50 | <50 | <50 | <50 | <50 | <50 | <50 | Activity [4]: <50 µg; Activity [6]: <50 µg; Activity [8]: <50 µg; Activity [9]: <50 µg; Activity [10]: <50 µg; Activity [16]: <50 µg
CC[C@H](C)[C@H](NC(=O)[C@H](NC(=O)[C@H](CC(C)C)N(C)C)[C@H](Oc1ccc(C=O)cc1)c1ccccc1)C(=O)OC | <50 | <50 | <50 | <50 | <50 | <50 | <50 | <50 | <50 | <50 | <50 | growth inhibition (GI) [4]: inactive; growth inhibition (GI) [6]: inactive; growth inhibition (GI) [8]: inactive; growth inhibition (GI) [9]: inactive; growth inhibition (GI) [18]: inactive; growth inhibition (GI) [16]: inactive
COC(=O)[C@H](Cc1ccccc1)NC(=O)[C@@H](NC(=O)[C@H](CC(C)C)N(C)C)[C@@H](Oc1ccc(C=O)cc1)c1ccccc1 (mixture of isomers) | <50 | <50 | <50 | <50 | <50 | <50 | <50 | <50 | <50 | <50 | <50 | Activity [4]: <50 µg; Activity [6]: <50 µg; Activity [8]: <50 µg; Activity [9]: <50 µg; Activity [10]: <50 µg; Activity [16]: <50 µg
COC(=O)[C@H](Cc1ccccc1)NC(=O)[C@H](NC(=O)[C@H](CC(C)C)N(C)C)[C@H](Oc1ccc(C=O)cc1)c1ccccc1 (mixture of isomers) | <50 | <50 | <50 | <50 | <50 | <50 | <50 | <50 | <50 | <50 | <50 | growth inhibition (GI) [4]: inactive; growth inhibition (GI) [6]: inactive; growth inhibition (GI) [8]: inactive; growth inhibition (GI) [9]: inactive; growth inhibition (GI) [18]: inactive; growth inhibition (GI) [16]: inactive
COC(=O)[C@H](Cc1ccccc1)NC(=O)[C@H]([C@@H](Oc1ccc(C=O)cc1)c1ccccc1)N1CN(C)[C@@H](CC(C)C)C1=O (mixture of isomers) | <50 | <50 | <50 | <50 | <50 | <50 | <50 | <50 | <50 | <50 | <50 | –
COC(=O)[C@H](CC(C)C)NC(=O)[C@@H](NC(=O)[C@H](CC(C)C)N(C)C)[C@@H](Oc1ccc(C=O)cc1)c1ccccc1 (mixture of isomers) | <50 | <50 | <50 | <50 | <50 | <50 | <50 | <50 | <50 | <50 | <50 | –
COC(=O)[C@H](Cc1ccccc1)NC(=O)[C@@H]([C@@H](O)c1ccccc1)N1CN(C)[C@@H](CC(C)C)C1=O (mixture of isomers) | <50 | 6.2 | <50 | 6.2 | <50 | <50 | <50 | 3.1 | <50 | 12.5 | <50 | –
COC(=O)[C@H](Cc1ccccc1)NC(=O)[C@H](NC(=O)[C@H](CC(C)C)NC(=O)OCc1ccccc1)[C@@H](O)c1ccccc1 (mixture of isomers) | <50 | <50 | <50 | <50 | <50 | <50 | <50 | <50 | <50 | <50 | <50 | –
CC[C@H](C)[C@H](NC(=O)[C@H](NC(=O)[C@H](CC(C)C)NC(=O)OCc1ccccc1)[C@@H](O)c1ccccc1)C(=O)OC (mixture of isomers) | <50 | <50 | <50 | <50 | <50 | <50 | <50 | <50 | <50 | <50 | <50 | –
COC(=O)[C@H](Cc1ccccc1)NC(=O)[C@@H]([C@H](Oc1ccc(C=O)cc1)c1ccccc1)N1CN(C)[C@@H](CC(C)C)C1=O (mixture of isomers) | <50 | <50 | <50 | <50 | <50 | <50 | <50 | <50 | <50 | <50 | <50 | –
CC[C@H](C)[C@H](NC(=O)[C@@H]([C@H](Oc1ccc(C=O)cc1)c1ccccc1)N1CN(C)[C@@H](CC(C)C)C1=O)C(=O)OC (mixture of isomers) | <50 | <50 | <50 | <50 | <50 | <50 | <50 | <50 | <50 | <50 | <50 | –
COC(=O)[C@H](CC(C)C)NC(=O)[C@@H]([C@H](Oc1ccc(C=O)cc1)c1ccccc1)N1CN(C)[C@@H](CC(C)C)C1=O (mixture of isomers) | <50 | <50 | <50 | <50 | <50 | <50 | <50 | <50 | <50 | <50 | <50 | –
CC[C@H](C)[C@H](NC(=O)[C@H]([C@@H](Oc1ccc(C=O)cc1)c1ccccc1)N1CN(C)[C@@H](CC(C)C)C1=O)C(=O)OC (mixture of isomers) | <50 | <50 | <50 | <50 | <50 | <50 | <50 | <50 | <50 | <50 | <50 | –
CC[C@H](C)[C@@H]1NC(=O)[C@@H](NC(=O)[C@H](CC(C)C)N(C)C)[C@H](c2ccccc2)Oc2ccc(cc2)/C=C\NC1=O (mixture of isomers) | >50 | >50 | >50 | >50 | >50 | >50 | >50 | >50 | >50 | >50 | >50 | –
